Results gathered from unrelated publications.
Tmem97: Sigma intracellular receptor 2 (Tmem97, Rattus norvegicus, UniProt Q5U3Y7)
Trypanothione synthetase: Trypanothione synthetase (Trypanosoma cruzi, UniProt Q9GT49)
EAPA: Endothiapepsin (EAPA, Cryphonectria parasitica, UniProt P11838)
BDKRB2: B2 bradykinin receptor (BDKRB2, Homo sapiens, UniProt P30411)
MTNR1A: Melatonin receptor type 1A (MTNR1A, Homo sapiens, UniProt P48039)

SMILES | target | observed | action | technique | tested at | inhibition
Oc1cccc(Nc2nc(-c3ccc(F)cc3F)cs2)c1 | Substance-P receptor (TACR1, Homo sapiens, UniProt P25103) | cell-free assay | – | – | 10 µM | 30%
CN(C)C1CCN(CC#Cc2nn(C3CCCC3)c3nc(NCc4ccccc4)ncc23)C1 (centres unmarked) | Testis-specific serine/threonine-protein kinase 1 (TSSK1B, Homo sapiens, UniProt Q9BXA7) | enzyme activity | inhibitor | FRET | 1 µM | -2%
CCCNc1nc2ccccc2n1Cc1ccc(Cl)cc1 | Tmem97 | ligand displacement | – | – | 10 µM | 54%
NCCNC(=O)CN1C(=O)Cc2c([nH]c3ccc(Br)cc23)-c2ccc(Cl)cc21 | Trypanothione synthetase | enzyme activity | inhibitor | absorbance | 30 µM | 26.3%
COc1cc(NC(C)=O)c(Cl)cc1C(=O)Nc1nccs1 | Prostaglandin G/H synthase 1 (PTGS1, Homo sapiens, UniProt P23219) | enzyme activity | inhibitor | – | 10 µM | 72%
NNC(CCc1ccccc1)c1nnnn1CC(=O)NCc1cccs1 (centres unmarked) | EAPA | enzyme activity | inhibitor | – | 200 µM | 39.1%
O=C(CN1C(=O)Cc2c([nH]c3ccc(Br)cc23)-c2ccc(Cl)cc21)NCCN1CCOCC1 | Trypanothione synthetase | enzyme activity | inhibitor | absorbance | 30 µM | 11.3%
C=CC1=C(C)C2=Cc3c(C=C)c(C)c4[n]3[Sn]([Cl])([Cl])[n]3c(c(C)c(CCC(=O)O)c3=CC3=NC(=C4)C(C)=C3CCC(=O)O)=CC1=N2 | Trypanothione synthetase | enzyme activity | inhibitor | absorbance | 25 µM | 18.7%
O=C(c1ccc(F)cc1)N(Cc1ccccc1)C1CCCCC1 | BDKRB2 | cell-free assay | – | – | 10 µM | -3%
O=C(Nc1ccc(S(=O)(=O)N2CCC(Cl)CC2)cc1)c1ccc([N+](=O)[O-])o1 | MTNR1A | ligand displacement | – | radioligand | 10 µM | 8%
O=C1N=C(N2CCCCN2)S/C1=C\c1ccc(F)cc1O | BDKRB2 | ligand displacement | – | radioligand | 10 µM | < 10%
COc1cc2c(cc1OC)CN(C(C)CCc1ccc(O)cc1)CC2 (centres unmarked) | Tmem97 | ligand displacement | – | radioligand | 0.1 µM | 94%
O=C(c1ccc(Cl)cc1)N(Cc1ccccc1)C1CCCCC1 | 5-hydroxytryptamine receptor 2C (HTR2C, Homo sapiens, UniProt P28335) | ligand displacement | – | radioligand | 10 µM | -5.5%
CC(C)(C)OC(=O)CN1C(=O)Cc2c([nH]c3ccc(Br)cc23)-c2ccc(Cl)cc21 | Trypanothione synthetase | enzyme activity | inhibitor | absorbance | 30 µM | 10.3%
CCCC(NN)c1nnnn1Cc1ccccc1 (centres unmarked) | EAPA | enzyme activity | inhibitor | – | 200 µM | 3%
O=C(CN1C(=O)Cc2c([nH]c3ccc(Br)cc23)-c2ccc(Cl)cc21)Nc1ncco1 | Trypanothione synthetase | enzyme activity | inhibitor | absorbance | 30 µM | 6.9%
Cc1ccc(Nc2nccc(N(C)c3ccc4c(C)n(C)nc4c3)n2)cc1S(N)(=O)=O | Serine/threonine-protein kinase SIK1 (SIK1, Homo sapiens, UniProt P57059) | enzyme activity | inhibitor | – | 10 µM | 69%
O=C(CN1C(=O)Cc2c([nH]c3ccc(Br)cc23)-c2ccc(Cl)cc21)N1CCN(c2ncccn2)CC1 | Trypanothione synthetase | enzyme activity | inhibitor | absorbance | 30 µM | 40.6%
NNC(COCc1ccccc1)c1nnnn1CCc1ccc(O)cc1 (centres unmarked) | EAPA | enzyme activity | inhibitor | – | 200 µM | 91.5%
CC(C)(C)OC(=O)NCCNC(=O)CN1C(=O)Cc2c([nH]c3ccc(Br)cc23)-c2ccc(Cl)cc21 | Trypanothione synthetase | enzyme activity | inhibitor | absorbance | 30 µM | 38.5%
Ic1cccc2cnccc12 | NMNAT1 (Homo sapiens, UniProt Q9HAN9) | enzyme activity | inhibitor | – | 10 µM | -3%
CCN(Cc1ccccc1C(F)(F)F)C(=O)C1CCN(S(=O)(=O)c2ccc3[nH]ncc3c2)CC1 | MTNR1A | ligand displacement | – | radioligand | 10 µM | 34%
CN(Cc1ccc(NC(=O)C2=Cc3cc(-c4ccc(OCCCCCCCF)cc4)ccc3CCC2)cc1)C1CCOCC1 | Tmem97 | ligand displacement | – | radioligand | 10 µM | 17%
